Among the data in ChEMBL document CHEMBL1154876, “Synthesis and antimicrobial studies on novel sulfonamides containing 4-azidomethyl coumarin” (2010) are MIC values, retold here.

Common to all, as to format: functional
The test system of one test is Enterococcus faecalis. Description: Antibacterial activity against Streptococcus faecalis MTCC 3382 after 18 hrs by broth microdilution method. The settings on record: MTCC 3382, 18 h. (Dilution methods test growth across graded concentrations, often in twofold steps.)
In a further test the test system is Staphylococcus aureus. Description: Antibacterial activity against Staphylococcus aureus MTCC 3160 after 18 hrs by broth microdilution method. The conditions noted are these: MTCC 3160, 18 h.
The test system of the next test is Bacillus subtilis. Description: Antibacterial activity against Bacillus subtilis MTCC 297 after 18 hrs by broth microdilution method. The conditions noted are these: MTCC 297, 18 h.
A further test relates to Pseudomonas aeruginosa. Description: Antibacterial activity against Pseudomonas aeruginosa MTCC 1034 after 18 hrs by broth microdilution method. The settings on record: MTCC 1034, 18 h.
A further test concerns Klebsiella pneumoniae. In words: Antibacterial activity against Klebsiella pneumoniae MTCC 3384 after 18 hrs by broth microdilution method. The settings on record: MTCC 3384, 18 h.
In another test the test system is Escherichia coli. Description: Antibacterial activity against Escherichia coli MTCC 1089 after 18 hrs by broth microdilution method. The conditions noted are these: MTCC 1089, 18 h.
Another test has as its system Candida albicans. In words: Antifungal activity against Candida albicans after 48 to 72 hrs by broth microdilution method. The gist of the method:
(§1)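 Test compounds were prepared as 10 mg/ml DMSO stocks and serially diluted twofold in Sabouraud's dextrose broth over 500, 250, 125, 62.5, 31.25, 16, 8, 4, 2 and 1, alongside fluconazole as reference. Plates were inoculated with 1–5 × 10⁴ cfu/ml and held at 25 °C for 48–72 h. The MIC was the lowest concentration showing no visible growth.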

The subject of another test is Aspergillus fumigatus. In words: Antifungal activity against Aspergillus fumigatus after 48 to 72 hrs by broth microdilution method. The gist of the method: as §1
The test system of the next test is Aspergillus niger. Description: Antifungal activity against Aspergillus niger after 48 to 72 hrs by broth microdilution method. The gist of the method:
as §1

In a further test the test system is Penicillium chrysogenum. In words: Antifungal activity against Penicillium chrysogenum after 48 to 72 hrs by broth microdilution method. The gist of the method: as §1
A further test deals with Mucor. In words: Antifungal activity against Mucor fuscus after 48 to 72 hrs by broth micro dilution method. The gist of the method:
as §1

A further test relates to Fusarium oxysporum. In words: Antifungal activity against Fusarium oxysporum after 48 to 72 hrs by broth microdilution method. The gist of the method:
as §1

Converted amounts (≈) assume the structure as drawn. Some results are limits rather than exact numbers.

By MIC is commonly meant the lowest concentration that inhibits growth of the organism. Lower therefore signals inhibition by little substance. Take `Cc1cc2oc(=O)cc(CN=[N+]=[N-])c2cc1S(=O)(=O)Nc1ccc(Br)cc1`: the MIC in the test with Enterococcus faecalis was 1 µg/mL (≈ 2.23 µM); in the test on Staphylococcus aureus, 16 µg/mL (≈ 35.6 µM); against Bacillus subtilis it was more than 500 µg/mL; in the test on Pseudomonas aeruginosa, 1 µg/mL (≈ 2.23 µM); against Klebsiella pneumoniae, 1 µg/mL (≈ 2.23 µM); in the test with Escherichia coli it was more than 500 µg/mL. Besides, the MIC against Candida albicans was 125 µg/mL (≈ 278 µM); in the test on Aspergillus fumigatus, more than 500 µg/mL; in the test with Aspergillus niger it was more than 500 µg/mL; in the test on Penicillium chrysogenum, 16 µg/mL (≈ 35.6 µM); against Mucor, 250 µg/mL (≈ 556 µM); against Fusarium oxysporum it was 1 µg/mL (≈ 2.23 µM).
For `Cc1ccc(NS(=O)(=O)c2cc3c(CN=[N+]=[N-])cc(=O)oc3cc2C)cc1Cl`, the MIC in the test with Enterococcus faecalis is 8 µg/mL (≈ 19.1 µM); with Staphylococcus aureus, 8 µg/mL (≈ 19.1 µM); in the test with Bacillus subtilis, 4 µg/mL (≈ 9.55 µM); with Pseudomonas aeruginosa, 1 µg/mL (≈ 2.39 µM); against Klebsiella pneumoniae, 8 µg/mL (≈ 19.1 µM); against Escherichia coli, more than 500 µg/mL. Also, the MIC with Candida albicans was determined as 31.2 µg/mL (≈ 74.6 µM); with Aspergillus fumigatus it was 16 µg/mL (≈ 38.2 µM); against Aspergillus niger it was 16 µg/mL (≈ 38.2 µM); against Penicillium chrysogenum, 4 µg/mL (≈ 9.55 µM); in the test with Mucor, 16 µg/mL (≈ 38.2 µM); in the test on Fusarium oxysporum, 1 µg/mL (≈ 2.39 µM).
Consider `Cc1cc2oc(=O)cc(CN=[N+]=[N-])c2cc1S(=O)(=O)Nc1cc([N+](=O)[O-])ccc1Cl`, for which the MIC with Enterococcus faecalis was 2 µg/mL (≈ 4.45 µM); in the test with Staphylococcus aureus, 2 µg/mL (≈ 4.45 µM); against Bacillus subtilis, 125 µg/mL (≈ 278 µM); with Pseudomonas aeruginosa it was 2 µg/mL (≈ 4.45 µM); with Klebsiella pneumoniae it was 62.5 µg/mL (≈ 139 µM); against Escherichia coli, more than 500 µg/mL. For the same compound, the MIC was 4 µg/mL (≈ 8.89 µM) in the test on Candida albicans; 2 µg/mL (≈ 4.45 µM) with Aspergillus fumigatus; 8 µg/mL (≈ 17.8 µM) against Aspergillus niger; 125 µg/mL (≈ 278 µM) with Penicillium chrysogenum; 62.5 µg/mL (≈ 139 µM) in the test on Mucor; 1 µg/mL (≈ 2.22 µM) with Fusarium oxysporum.
For the compound `Cc1cc2oc(=O)cc(CN=[N+]=[N-])c2cc1S(=O)(=O)Nc1ccc(Cl)cc1[N+](=O)[O-]`, the MIC was 4 µg/mL (≈ 8.89 µM) with Enterococcus faecalis; 4 µg/mL (≈ 8.89 µM) in the test on Staphylococcus aureus; 250 µg/mL (≈ 556 µM) in the test with Bacillus subtilis; 8 µg/mL (≈ 17.8 µM) with Pseudomonas aeruginosa; 16 µg/mL (≈ 35.6 µM) in the test with Klebsiella pneumoniae; more than 500 µg/mL against Escherichia coli. Besides, the MIC was 16 µg/mL (≈ 35.6 µM) against Candida albicans; more than 500 µg/mL in the test with Aspergillus fumigatus; 62.5 µg/mL (≈ 139 µM) against Aspergillus niger; 125 µg/mL (≈ 278 µM) in the test with Penicillium chrysogenum; 8 µg/mL (≈ 17.8 µM) in the test with Mucor; 1 µg/mL (≈ 2.22 µM) with Fusarium oxysporum.
On to `Cc1cc2oc(=O)cc(CN=[N+]=[N-])c2cc1S(=O)(=O)Nc1ccc(Cl)c(Cl)c1`, for which the MIC with Enterococcus faecalis was 16 µg/mL (≈ 36.4 µM); against Staphylococcus aureus it was 4 µg/mL (≈ 9.11 µM); in the test with Bacillus subtilis it was 2 µg/mL (≈ 4.55 µM); against Pseudomonas aeruginosa, 8 µg/mL (≈ 18.2 µM); against Klebsiella pneumoniae it was 1 µg/mL (≈ 2.28 µM); with Escherichia coli, more than 500 µg/mL. The MIC is 16 µg/mL (≈ 36.4 µM) against Candida albicans; 31.2 µg/mL (≈ 71.1 µM) against Aspergillus fumigatus; 16 µg/mL (≈ 36.4 µM) against Aspergillus niger; 2 µg/mL (≈ 4.55 µM) in the test with Penicillium chrysogenum; 31.2 µg/mL (≈ 71.1 µM) in the test with Mucor; 1 µg/mL (≈ 2.28 µM) in the test on Fusarium oxysporum.
Regarding `Cc1cc2oc(=O)cc(CN=[N+]=[N-])c2cc1S(=O)(=O)Nc1cccc2ccccc12`, the MIC was 2 µg/mL (≈ 4.76 µM) in the test on Enterococcus faecalis; 16 µg/mL (≈ 38.1 µM) against Staphylococcus aureus; more than 500 µg/mL against Bacillus subtilis; 8 µg/mL (≈ 19 µM) against Pseudomonas aeruginosa; 1 µg/mL (≈ 2.38 µM) in the test with Klebsiella pneumoniae; more than 500 µg/mL with Escherichia coli. Further, the MIC in the test with Candida albicans came out at 8 µg/mL (≈ 19 µM); with Aspergillus fumigatus, 2 µg/mL (≈ 4.76 µM); in the test on Aspergillus niger, 1 µg/mL (≈ 2.38 µM); with Penicillium chrysogenum, 16 µg/mL (≈ 38.1 µM); against Mucor, 31.2 µg/mL (≈ 74.3 µM); with Fusarium oxysporum it was 1 µg/mL (≈ 2.38 µM).
Take `Cc1ccc(NS(=O)(=O)c2cc3c(CN=[N+]=[N-])cc(=O)oc3cc2C)c([N+](=O)[O-])c1`: the minimal inhibitory concentration (MIC) came out at 1 µg/mL (≈ 2.33 µM) in the test with Enterococcus faecalis; 16 µg/mL (≈ 37.3 µM) against Staphylococcus aureus; 250 µg/mL (≈ 582 µM) in the test on Bacillus subtilis; 16 µg/mL (≈ 37.3 µM) with Pseudomonas aeruginosa; 4 µg/mL (≈ 9.32 µM) in the test with Klebsiella pneumoniae; 250 µg/mL (≈ 582 µM) against Escherichia coli. Also, the MIC against Candida albicans was 16 µg/mL (≈ 37.3 µM); with Aspergillus fumigatus, 125 µg/mL (≈ 291 µM); against Aspergillus niger, 31.2 µg/mL (≈ 72.8 µM); against Penicillium chrysogenum it was 31.2 µg/mL (≈ 72.8 µM); against Mucor, 62.5 µg/mL (≈ 146 µM); against Fusarium oxysporum, 1 µg/mL (≈ 2.33 µM).
Turning to `Cc1cc([N+](=O)[O-])ccc1NS(=O)(=O)c1cc2c(CN=[N+]=[N-])cc(=O)oc2cc1C`, the MIC against Enterococcus faecalis stood at 4 µg/mL (≈ 9.32 µM); against Staphylococcus aureus it was 16 µg/mL (≈ 37.3 µM); against Bacillus subtilis it was 4 µg/mL (≈ 9.32 µM); with Pseudomonas aeruginosa, 125 µg/mL (≈ 291 µM); in the test on Klebsiella pneumoniae, 31.2 µg/mL (≈ 72.8 µM); against Escherichia coli, 125 µg/mL (≈ 291 µM). Also, the MIC stood at 16 µg/mL (≈ 37.3 µM) in the test with Candida albicans; 8 µg/mL (≈ 18.6 µM) against Aspergillus fumigatus; 4 µg/mL (≈ 9.32 µM) with Aspergillus niger; 2 µg/mL (≈ 4.66 µM) in the test on Penicillium chrysogenum; 2 µg/mL (≈ 4.66 µM) against Mucor; 2 µg/mL (≈ 4.66 µM) with Fusarium oxysporum.
